According to ChEMBL document CHEMBL2040832, “Design and synthesis of new (E)-cinnamic N-acylhydrazones as potent antitrypanosomal agents” (Eur J Med Chem, 2012):

Assays:
Trypanosoma cruzi [1] = test: Antitrypanosomal activity against Trypanosoma cruzi Tulahuen C2C4 intracellular amastigotes infected in rat L6 cells after 4 days by photometry; assay type: functional, organism-based; settings: Tulahuen C2C4, L6, 96 h
In short: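 L6 rat myoblasts seeded at 2000 cells/well in RPMI 1640 with 10% FBS and 2 mM L-glutamine; after 24 h infected with 5000 T. cruzi Tulahuen C2C4 LacZ trypomastigotes. At 48 h medium replaced with seven 3-fold serial drug dilutions spanning 0.123 to 90 µg/mL.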

Trypanosoma cruzi [2] = test: Antitrypanosomal activity against bloodstream form of Trypanosoma cruzi Y trypomastigotes infected in Swiss mouse; assay type: functional, organism-based
J774 = test: Cytotoxicity against mouse J774 cells after 18 hrs by MTT assay; assay type: cell-based; settings: J774, 18 h
In short: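 J774 macrophages plated at 2.5 × 10⁶ cells/mL for 1 h (5% CO₂, 37 °C), non-adherent cells washed off with RPMI 1640. Adherent cells exposed to compounds (0.1–[…]), medium alone or 3% Tween 20 in triplicate for 18 h; MTT added for 4 h, formazan dissolved in DMSO, absorbance at 540 nm; LC₅₀ reported.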

[3] = Selectivity index, ratio of IC50 for mouse J774 cells to IC50 for bloodstream form of Trypanosoma cruzi trypomastigote; assay type: toxicity, cell-based; settings: read-out: Ratio IC50
Cruzipain [4] = target: T1, Cruzipain (Trypanosoma cruzi, UniProt P25779); test: Inhibition of Trypanosoma cruzi C-terminally truncated cruzain expressed in Escherichia coli using Z-Phe-Arg-AMC as substrate incubated for 5 mins prior to substrate addition by spectrofluorometry
T1 sequence (P25779 whole entry, the tested form may be a part): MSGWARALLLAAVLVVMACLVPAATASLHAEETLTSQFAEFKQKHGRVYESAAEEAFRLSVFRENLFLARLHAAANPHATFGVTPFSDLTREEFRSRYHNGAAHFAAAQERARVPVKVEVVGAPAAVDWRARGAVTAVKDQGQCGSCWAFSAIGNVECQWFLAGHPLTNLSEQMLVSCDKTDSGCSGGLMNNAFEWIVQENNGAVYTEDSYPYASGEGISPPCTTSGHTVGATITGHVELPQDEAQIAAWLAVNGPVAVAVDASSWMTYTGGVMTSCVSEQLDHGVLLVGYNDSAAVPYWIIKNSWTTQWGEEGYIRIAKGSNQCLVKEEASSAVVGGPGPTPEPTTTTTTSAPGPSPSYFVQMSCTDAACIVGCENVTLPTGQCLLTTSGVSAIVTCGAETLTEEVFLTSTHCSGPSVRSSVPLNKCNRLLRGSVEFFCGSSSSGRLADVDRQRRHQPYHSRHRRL
In short: (§1)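 Purified C-terminally truncated cruzain from E. coli (M15 or DH5a), 0.64 nM, in 50 mM sodium phosphate, 100 mM NaCl, 5 mM EDTA, 5 mM DTT, pH 6.5, preincubated with inhibitor 5 min at room temperature before Z-Phe-Arg-AMC. AMC release followed by fluorescence (ex 355, em 460 nm). IC₅₀ by nonlinear regression from ≥7 concentrations giving 20–85% inhibition, relative to uninhibited activity.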

Cruzipain [5] = target: T1, Cruzipain; test: Inhibition of Trypanosoma cruzi cruzain; in short: as §1

SMILES	IC50 (Trypanosoma cruzi [1]) [µM]	IC50 (Trypanosoma cruzi [2]) [µM]	IC50 (J774) [µM]	selectivity ratio [3]	IC50 (Cruzipain [4]) [µM]	IC50 (Cruzipain [5]) [µM]
COc1cc(/C=N/NC(=O)/C=C/c2ccccc2)ccc1O	73	127	–	–	–	–
COc1ccc(/C=C/C(=O)N/N=C/c2ccccc2O)cc1OC	–	65	–	–	–	–
COc1ccc(/C=N/NC(=O)/C=C/c2ccccc2)cc1O	> 100	> 1100	–	–	–	–
COc1cc(/C=N/NC(=O)/C=C/c2cc(OC)c(OC)c(OC)c2)cc([N+](=O)[O-])c1O	–	18	2410	134	45.9	–
COc1ccc2cc(O)c(C(=O)N/N=C/c3c(O)ccc4ccccc34)cc2c1	–	–	–	–	–	0.6
COc1cc(/C=N/NC(=O)c2ccc3ccccc3c2)cc([N+](=O)[O-])c1O	–	93	–	–	–	–
COc1ccc(/C=N/NC(=O)/C=C/c2ccccc2)cc1OC	> 100	> 1100	–	–	–	–
O=C(/C=C/c1ccccc1)N/N=C/c1ccc(F)cc1	> 100	> 1100	–	–	–	–
COc1cc(/C=C/C(=O)N/N=C/c2ccccc2O)cc([N+](=O)[O-])c1OC	–	17	550	32	83.9	–
COc1cc(/C=N/NC(=O)/C=C/c2ccc3c(c2)OCO3)cc([N+](=O)[O-])c1O	–	> 1100	–	–	–	–
O=C(CCc1ccccc1)N/N=C/c1ccccc1O	–	18	1630	90	> 100	–
O=C(/C=C/c1ccccc1)N/N=C/c1ccccc1	> 100	> 1100	–	–	–	–
O=C(/C=C/c1ccccc1)N/N=C/c1ccc([N+](=O)[O-])cc1	81	> 1100	–	–	–	–
O=C(/C=C/c1ccccc1)N/N=C/c1ccc(Br)cc1	–	> 1100	–	–	–	–
O=C(/C=C/c1ccccc1)N/N=C/c1ccc(O)c(O)c1	> 100	107	–	–	–	–
COc1cc(/C=N/NC(=O)CCc2ccccc2)cc([N+](=O)[O-])c1O	–	> 1100	–	–	–	–

SMILES	IC50 (Trypanosoma cruzi [1]) [µM]	IC50 (Trypanosoma cruzi [2]) [µM]	IC50 (J774) [µM]	selectivity ratio [3]	IC50 (Cruzipain [4]) [µM]	IC50 (Cruzipain [5]) [µM]
COc1cc(/C=N/NC(=O)/C=C/c2cc(OC)c(OC)c([N+](=O)[O-])c2)cc([N+](=O)[O-])c1O	–	16	1860	116	44.7	–
O=C(/C=C/c1ccc2c(c1)OCO2)c1ccc(Br)cc1	–	–	–	–	–	20
COc1ccc(/C=C/C(=O)N/N=C/c2cc(OC)c(O)c([N+](=O)[O-])c2)cc1OC	–	> 1100	–	–	–	–
O=C(/C=C/c1ccccc1)N/N=C/c1ccc2c(c1)OCO2	61	> 1100	–	–	–	–
O=C(Cn1ccnc1[N+](=O)[O-])NCc1ccccc1 [BENZNIDAZOLE]	0.122	10.8	3840	356	–	–
COc1ccc(/C=N/NC(=O)/C=C/c2ccccc2)cc1	> 100	> 1100	–	–	–	–
COc1cc(/C=N/NC(=O)/C=C/c2ccccc2)cc([N+](=O)[O-])c1O	40	> 1100	–	–	–	–
O=C(/C=C/c1ccccc1)N/N=C/c1ccc(O)cc1	> 100	> 1100	–	–	–	–
COc1cc(/C=C/C(=O)N/N=C/c2ccccc2)cc([N+](=O)[O-])c1O	–	79	–	–	–	–
O=C(N/N=C/c1ccccc1O)c1ccc2ccccc2c1	–	93	–	–	–	–
COc1cc(/C=N/NC(=O)/C=C/c2ccccc2)cc(OC)c1OC	70	71	–	–	–	–
O=C(/C=C/c1ccccc1)N/N=C/c1ccc(Cl)cc1	> 100	> 1100	–	–	–	–
O=C(/C=C/c1ccc2c(c1)OCO2)N/N=C/c1ccccc1O	–	5.6	281	50	74.8	–
O=C(/C=C/c1ccccc1)N/N=C/c1ccccc1O	6.6	5.9	420	71	52.2	–
COc1cc(/C=C/C(=O)N/N=C/c2ccccc2O)cc(OC)c1OC	–	78.8	–	–	–	–
